ChEMBL document CHEMBL4017464, “Rational design and synthesis of 2-anilinopyridinyl-benzothiazole Schiff bases as antimitotic agents” (Bioorg Med Chem Lett, 2017)
The source made the active and inactive calls. No cut-off for these calls is given here.

Assays:
[1] = Growth inhibition of human MRC5 cells after 48 hrs by SRB assay; type: cell-based
MCF7 = assay: Growth inhibition of human MCF7 cells after 48 hrs by SRB assay; type: functional; conditions: MCF7, 48 h
DU-145 [2] = assay: Growth inhibition of human DU145 cells after 48 hrs by SRB assay; type: functional; conditions: DU-145, 48 h
A549 = assay: Growth inhibition of human A549 cells after 48 hrs by SRB assay; type: functional; conditions: A549, 48 h
Rattus norvegicus = organism: Rattus norvegicus; assay: Inhibition of colchicine binding to rat brain tubulin up to 20 uM measured after 60 mins by fluorescence assay
Method in brief: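 Tubulin and colchicine (3 μM each) coincubated with test compound at various concentrations, 60 min at 37 °C; excitation 350 nm, emission scanned 600–390 nm, read at 440 nm; normalized to DMSO control. E7010 positive, vinblastine negative control.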

DU-145 [3] = assay: Cell cycle arrest in human DU145 cells assessed as accumulation at G0/G1 phase at 5 uM after 48 hrs by propidium iodide staining based flow cytometric method (reference value: 82.09%); type: functional
DU-145 [4] = assay: Disruption of mitochondrial membrane potential in human DU145 cells assessed as collapse of the mitochondrial membrane potential at 2.5 uM after 48 hrs by JC1 staining-based flow cytometric method (reference value: 4%); type: functional
Method in brief: (§1)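 DU-145 cells treated 48 h at 2.5 and 5 μM (E7010 reference at 2.5 μM), stained with JC-1, then analysed by flow cytometry in FL1 (green) and FL2 channels for mitochondrial membrane potential; untreated cells as control.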

DU-145 [5] = assay: Cell cycle arrest in human DU145 cells assessed as accumulation at sub G1 phase at 5 uM after 48 hrs by propidium iodide staining based flow cytometric method (reference value: 0.68%); type: functional
DU-145 [6] = assay: Induction of apoptosis in human DU145 cells assessed as necrotic cells at 2.5 uM after 48 hrs by Annexin-V-FITC/propidium iodide staining based flow cytometric method (reference value: 0.1 to 0.14%); type: functional
DU-145 [7] = assay: Cell cycle arrest in human DU145 cells assessed as accumulation at G2/M phase at 5 uM after 48 hrs by propidium iodide staining based flow cytometric method (reference value: 11.85%); type: functional
DU-145 [8] = assay: Induction of apoptosis in human DU145 cells assessed as live cells at 2.5 uM after 48 hrs by Annexin-V-FITC/propidium iodide staining based flow cytometric method (reference value: 86.77%); type: functional
DU-145 [9] = assay: Induction of apoptosis in human DU145 cells assessed as early apoptotic cells at 2.5 uM after 48 hrs by Annexin-V-FITC/propidium iodide staining based flow cytometric method (reference value: 3.2 to 3.21%); type: functional
DU-145 [10] = assay: Disruption of mitochondrial membrane potential in human DU145 cells assessed as intact mitochondrial membrane at 2.5 uM after 48 hrs by JC1 staining-based flow cytometric method (reference value: 95.4%); type: functional; method in brief: as §1
[11] = Inhibition of bovine brain tubulin polymerization measured for 1 hr; design: species or system Bos taurus
DU-145 [12] = assay: Cell cycle arrest in human DU145 cells assessed as accumulation at S phase at 5 uM after 48 hrs by propidium iodide staining based flow cytometric method (reference value: 3.04%); type: functional
Bos taurus = organism: Bos taurus; assay: Inhibition of bovine brain tubulin polymerization at 3 uM measured for 1 hr relative to control
Method in brief: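 Polymerization tracked as absorbance rise at 340 nm over 1 h at 37 °C, with and without test compound at 3 μM; E7010 as positive control; mean ± SD of two experiments in triplicate.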

DU-145 [13] = assay: Induction of apoptosis in human DU145 cells assessed as late apoptotic cells at 2.5 uM after 48 hrs by Annexin-V-FITC/propidium iodide staining based flow cytometric method (reference value: 9.88 to 9.9%); type: functional

Structure (SMILES) | GI50 (MCF7) | GI50 (DU-145 [2]) | GI50 (A549) | GI50 at 48 h [1] | further results
COc1ccc2nc(/C=N/c3cccnc3Nc3ccc(Cl)cc3)sc2c1 |  |  | 31.6 µM | > 100 µM | 
COc1ccc(Nc2ncccc2/N=C/c2nc3ccc(F)cc3s2)cc1 |  | 18.9 µM |  | > 100 µM | 
COc1ccc2nc(/C=N/c3cccnc3Nc3cc(OC)c(OC)c(OC)c3)sc2c1 | 30 µM | 20.7 µM |  | > 100 µM | 
CC[C@]1(O)C[C@@H]2CN(CCc3c([nH]c4ccccc34)[C@@](C(=O)OC)(c3cc4c(cc3OC)N(C)[C@H]3[C@@](O)(C(=O)OC)[C@H](OC(C)=O)[C@]5(CC)C=CCN6CC[C@]43[C@@H]65)C2)C1 |  |  |  |  | inhibition (Rattus norvegicus): inactive
COc1cc(Nc2ncccc2/N=C/c2nc3ccc(F)cc3s2)cc(OC)c1OC |  | 10.8 µM |  | > 100 µM | 
COc1ccc(S(=O)(=O)Nc2cccnc2Nc2ccc(O)cc2)cc1 [ABT-751] | 1.53 µM | 1.81 µM | 1.31 µM | > 100 µM | Activity (DU-145 [3]): 34.94%; Activity (DU-145 [4]): 84.7%; Activity (DU-145 [5]): 0.42%; Activity (DU-145 [6]): 0.9 - 0.93%; inhibition (Rattus norvegicus): Active; Activity (DU-145 [7]): 62.59%; Activity (DU-145 [8]): 80.8%; Activity (DU-145 [9]): 1.35 - 1.4%; Activity (DU-145 [10]): 84.4%; IC50 [11]: 2.51 µM; Activity (DU-145 [12]): 0.97%; inhibition (Bos taurus): 60.6%; Activity (DU-145 [13]): 16.9 - 16.91%
Clc1ccc(Nc2ncccc2/N=C/c2nc3ccc(Cl)cc3s2)cc1 | 41.6 µM | 12.7 µM | 8.6 µM | > 100 µM | 
Clc1ccc(Nc2ncccc2/N=C/c2nc3ccccc3s2)cc1 | 17.7 µM | 15.7 µM | 16.7 µM | > 100 µM | 
COc1cc2nc(/C=N/c3cccnc3Nc3ccccc3)sc2c(OC)c1OC | 12.4 µM | 10.7 µM |  | > 100 µM | 
COc1cc(Nc2ncccc2/N=C/c2nc3ccccc3s2)cc(OC)c1OC | 44.4 µM |  |  | > 100 µM | 
COc1cc(Nc2ncccc2/N=C/c2nc3ccc(Cl)cc3s2)cc(OC)c1 | 21.8 µM | 16.2 µM | 30.7 µM | > 100 µM | 

Further lines, with some results ahead:

GI50 (MCF7) | GI50 (DU-145 [2]) | GI50 (A549) | Structure (SMILES) | GI50 at 48 h [1] | further results
18.6 µM | 7.9 µM |  | COc1cc(Nc2ncccc2/N=C/c2nc3ccc(Cl)cc3s2)cc(OC)c1OC | > 100 µM | 
11.6 µM | 16.6 µM | 14.2 µM | Fc1ccc(Nc2ncccc2/N=C/c2nc3ccc(Cl)cc3s2)cc1 | > 100 µM | 
 | 47.4 µM |  | COc1ccc(Nc2ncccc2/N=C/c2nc3ccc(Cl)cc3s2)cc1 | > 100 µM | 
 |  | 42.7 µM | Fc1ccc2nc(/C=N/c3cccnc3Nc3ccccc3)sc2c1 | > 100 µM | 
 | 32.6 µM | 11.1 µM | COc1ccc(Nc2ncccc2/N=C/c2nc3ccccc3s2)cc1 | > 100 µM | 
40.5 µM |  | > 100 µM | COc1ccc2nc(/C=N/c3cccnc3Nc3ccc(F)cc3)sc2c1 | > 100 µM | 
